The test system of test [1] is MDA-MB-231. Kind of test: Potentiation of […] cisplatin-induced toxicity in 1 uM cisplatin resistant human MDA-MB-231 cells at 1.5 uM pretreated for 48 hrs followed by 1 uM cisplatin treatment by MTT assay. The format is functional. A general note: Formazan colour is commonly taken as a measure of viable cells.
Test [2] has as its system CAL-27. Kind of test: Cytotoxicity against cisplatin sensitive human CAL27 cells after 72 hrs by MTT assay. It is filed as functional, cell-based. As to conditions: CAL-27, 72 h.
For test [3], the system named is A2780. Kind of test: Potentiation of cisplatin-induced toxicity in cisplatin resistant human A2780 cells at 1 uM pretreated for 48 hrs followed by cisplatin treatment by MTT assay. It is filed as functional. The method, boiled down: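 Resistant sublines pretreated 48 h with 1 μM HDAC inhibitor, then cisplatin over a concentration range for 72 h; MTT viability read at 544/690 nm. Cisplatin IC50 from four-parameter logistic fit of pooled data (≥3 experiments, triplicate); shift factor = IC50 of cisplatin alone divided by IC50 of the combination.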

In test [4] the test system is CAL-27. The experiment in a line: Potentiation of 45 uM cisplatin-induced toxicity in 1 uM cisplatin resistant human CAL27 cells at 1.5 uM pretreated for 48 hrs followed by 1 uM cisplatin treatment by MTT assay. It is filed as functional.
The test system of test [5] is KYSE-510. The experiment in a line: Potentiation of 1 uM cisplatin-induced toxicity in 0.5 uM cisplatin resistant human KYSE-510 cells at 1 uM pretreated for 48 hrs followed by 0.5 uM cisplatin treatment by MTT assay. It is filed as functional.
Test [6] concerns A2780. Kind of test: Potentiation of 10 uM cisplatin-induced toxicity in 5 uM cisplatin resistant human A2780 cells at 0.5 uM pretreated for 48 hrs followed by 5 uM cisplatin treatment by MTT assay. The format is functional.
Test [7] deals with KYSE-510. The experiment in a line: Potentiation of 0.5 uM cisplatin-induced toxicity in 0.5 uM cisplatin resistant human KYSE-510 cells at 0.25 uM pretreated for 48 hrs followed by 0.5 uM cisplatin treatment by MTT assay. It is filed as functional.
The subject of test [8] is CAL-27. Kind of test: Potentiation of 10 uM cisplatin-induced toxicity in 1 uM cisplatin resistant human CAL27 cells at 0.5 uM pretreated for 48 hrs followed by 1 uM cisplatin treatment by MTT assay. It is filed as functional.
Test [9] relates to CAL-27. Kind of test: Potentiation of 1 uM cisplatin-induced toxicity in 1 uM cisplatin resistant human CAL27 cells at 0.5 uM pretreated for 48 hrs followed by 1 uM cisplatin treatment by MTT assay. It is filed as functional.

Each structure is given as a SMILES string. Where only a bound is given, the exact number is not on record here.

On to `Cc1cc(C)cc(C(=O)NOCCCCCC(=O)NO)c1`, for which the Activity entry in [1], in test [3], in [4], in test [5], in test [6] and in test [7] was “Dose-dependent effect” each time. Further, the Activity result in test [8] and in test [9] was “Dose-dependent effect” throughout. Further, the “fractional inhibitory concentration index (FICI)” value in test [1] is 0.8; in [4], 0.23; in [5], 0.05; in test [6] it was 0.69; in test [7], 0.18; in [8], 0.41. Also, the “fractional inhibitory concentration index (FICI)” value in test [9] is less than 0.2. The IC50 (usually the concentration that gives 50% inhibition) in [2] was 1030 nM. In test [3], the fold change (FC) is 4.02.

(Values after ChEMBL document CHEMBL2311425, “Histone deacetylase (HDAC) inhibitors with a novel connecting unit linker region reveal a selectivity profile for HDAC4 and HDAC5 with improved activity against chemoresistant cancer cells” (J Med Chem, 2013).)
